pIC50: −log10 of the molar value.
How the values were obtained:
[1] = tested on: Leishmania donovani; assay: Antileishmanial activity against Leishmania donovani MHOM/IN/00/DEVI promastigotes measured after 72 hrs by MTT assay; assay type: functional, organism-based
Method in brief: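 Log-phase promastigotes were grown in Schneider's medium with 20% FCS, 2 mM L-glutamine and penicillin/streptomycin, and seeded at 10⁶ parasites/mL. Compounds in DMSO (final <0.5% v/v) were tested in duplicate for 72 h at 27 °C. MTT was added for 4 h, the reaction was stopped with 50% isopropanol/10% SDS, and A570 was read. IC50 relative to control was fitted by non-linear regression; mean of ≥3 independent experiments.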

[2] = Selectivity index, ratio of CC50 for CHO cells to IC50 for antileishmanial activity against Leishmania donovani MHOM/IN/00/DEVI promastigotes; assay type: toxicity; conditions: hamster, read-out: Ratio CC50/IC50
Method in brief: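 SI = CHO CC50 / promastigote IC50. Promastigotes: log-phase, Schneider's + 20% FCS, 10⁶/mL, DMSO <0.5% final, 72 h at 27 °C, MTT 4 h, A570, ≥3 experiments. CHO: complete RPMI + 10% FCS, 24 h attachment, 24 h exposure at 37 °C, MTT 0.5 mg/mL 2 h, A570/630, three experiments. Both values from non-linear regression of dose-response curves.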

[3] = tested on: Trypanosoma cruzi; assay: Antitrypanosomal activity against Trypanosoma cruzi CL amastigotes overexpressing tdTomato red fluorescent protein infected in gamma-irradiated African green monkey Vero cells assessed as reduction in parasite growth measured 3 days post-infection by fluorescence assay; assay type: functional, organism-based; conditions: light or radiation study, 72 h
[4] = Selectivity index, ratio of CC50 for CHO cells to IC50 for antitrypanosomal activity against Trypanosoma cruzi CL amastigotes overexpressing tdTomato red fluorescent protein infected in gamma-irradiated African green monkey Vero cells; assay type: toxicity; conditions: Chinese hamster, read-out: Ratio CC50/IC50
Method in brief: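 SI = CHO CC50 / T. cruzi IC50. CHO cells: complete RPMI + 10% FCS, 24 h attachment, then 24 h compound exposure at 37 °C, 5% CO₂, DMSO <0.5% final, in duplicate. MTT 0.5 mg/mL for 2 h, read at A570/630, three experiments. Parasites were tdTomato-labelled trypomastigotes. Both values from non-linear regression of dose-response curves.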

[5] = Cytotoxicity against CHO cells assessed as reduction in cell viability after 24 hrs by MTT assay; assay type: cell-based, Cricetulus griseus; conditions: chinese hamster
Method in brief: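 Cells in complete RPMI (10% FCS, L-glutamine, penicillin/streptomycin) were allowed to adhere for 24 h at 37 °C in 5% CO₂. Compounds in DMSO (final <0.5% v/v) were then added in duplicate for 24 h. MTT (0.5 mg/mL in FCS-free medium) was applied for 2 h, formazan was dissolved in DMSO, and A570 was read with 630 nm reference. Viability is % of untreated cells; CC50 by non-linear regression; mean of three experiments.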

With `CC1Cn2c(nc([N+](=O)[O-])c2C#CC2CC2)O1` (centres undefined) the pIC50 [1] was 5.34, the selectivity ratio [2] was 1.4 and the pIC50 [3] was 5.39. For the same compound, the selectivity ratio [4] was 1.6 and the CC50 at 24 h [5] was 6.45 µM.

`COc1cccc2c1C(=O)c1c(O)c3c(c(O)c1C2=O)C[C@@](O)(C(=O)CO)C[C@@H]3O[C@H]1C[C@H](N)[C@H](O)[C@H](C)O1` [DOXORUBICIN] gave a CC50 at 24 h [5] of 4.65 µM.

Work on `CC1Cn2cc([N+](=O)[O-])nc2O1` (centres undefined) yielded a pIC50 [1] of 7.00, a selectivity ratio [2] greater than 5000 and a pIC50 [3] of less than 5.00. For the same compound, the CC50 at 24 h [5] was greater than 500 µM.

With `COc1cc(-c2c([N+](=O)[O-])nc3n2CC(C)O3)cc(OC)c1OC` (centres undefined) the pIC50 [1] was less than 5.00, the pIC50 [3] was less than 5.00 and the CC50 at 24 h [5] was greater than 125 µM.

`CC1Cn2c(nc([N+](=O)[O-])c2-c2ccccc2)O1` (centres undefined) gave a pIC50 [1] of less than 5.00, a pIC50 [3] of less than 5.00 and a CC50 at 24 h [5] greater than 500 µM.

Work on `CC1Cn2c(nc([N+](=O)[O-])c2Br)O1` (centres undefined) yielded a pIC50 [1] of 5.17, a selectivity ratio [2] of 1.4 and a pIC50 [3] of less than 5.00. For the same compound, the CC50 at 24 h [5] was 9.19 µM.

Work on `COc1cccc(C#Cc2c([N+](=O)[O-])nc3n2CC(C)O3)c1` (centres undefined) yielded a pIC50 [1] of 5.80, a selectivity ratio [2] of 8.1 and a pIC50 [3] of 6.04. The selectivity ratio [4] was 14 and the CC50 at 24 h [5] was 12.9 µM.

For `O=C(Cn1ccnc1[N+](=O)[O-])NCc1ccccc1` [BENZNIDAZOLE], the pIC50 [3] was 5.64.

`Cc1ccc(C#Cc2c([N+](=O)[O-])nc3n2CC(C)O3)cc1` (centres undefined) gave a pIC50 [1] of 5.78, a selectivity ratio [2] of 3.3 and a pIC50 [3] of 5.66. It also gave a selectivity ratio [4] of 2.5 and a CC50 at 24 h [5] of 5.47 µM.

With `CC1Cn2c(nc([N+](=O)[O-])c2-c2ccc(C=O)cc2)O1` (centres undefined) the pIC50 [1] was less than 5.00, the pIC50 [3] was less than 5.00 and the CC50 at 24 h [5] was 255 µM.

Compound `CC1Cn2c(nc([N+](=O)[O-])c2C#Cc2ccc(C(C)(C)C)cc2)O1` (centres undefined) has a pIC50 [1] of 6.21, a selectivity ratio [2] of 10.8 and a pIC50 [3] of 5.54. For the same compound, the selectivity ratio [4] was 2.3 and the CC50 at 24 h [5] was 6.62 µM.

`CC1Cn2c(nc([N+](=O)[O-])c2-c2ccc(CO)cc2)O1` (centres undefined) gave a pIC50 [1] of less than 5.00, a pIC50 [3] of less than 5.00 and a CC50 at 24 h [5] greater than 500 µM.

`CC1Cn2c(nc([N+](=O)[O-])c2C#Cc2cccc(N)c2)O1` (centres undefined) gave a pIC50 [1] of 5.46, a selectivity ratio [2] of 5.2 and a pIC50 [3] of 5.44. For the same compound, the selectivity ratio [4] was 5 and the CC50 at 24 h [5] was 18.1 µM.

For `CC1Cn2c(nc([N+](=O)[O-])c2-c2ccc(OC(F)(F)F)cc2)O1` (centres undefined), the pIC50 [1] was less than 5.00, the pIC50 [3] was less than 5.00 and the CC50 at 24 h [5] was greater than 125 µM.

In the case of `CC1Cn2c(nc([N+](=O)[O-])c2-c2cccc(C(F)(F)F)c2)O1` (centres undefined), the pIC50 [1] was less than 5.00, the pIC50 [3] was less than 5.00 and the CC50 at 24 h [5] was greater than 250 µM.

For `CC1Cn2c(nc([N+](=O)[O-])c2-c2cccc(C#N)c2)O1` (centres undefined), the pIC50 [1] was less than 5.00, the pIC50 [3] was less than 5.00 and the CC50 at 24 h [5] was greater than 500 µM.

Work on `CCCOc1ccc(-c2c([N+](=O)[O-])nc3n2CC(C)O3)cc1` (centres undefined) yielded a pIC50 [1] of less than 5.00, a pIC50 [3] of less than 5.00 and a CC50 at 24 h [5] greater than 125 µM.

Work on `CC1Cn2c(nc([N+](=O)[O-])c2C#Cc2ccc(CO)cc2)O1` (centres undefined) yielded a pIC50 [1] of 5.39, a selectivity ratio [2] of 2.1 and a pIC50 [3] of 5.79. The selectivity ratio [4] was 5.4 and the CC50 at 24 h [5] was 8.77 µM.

With `CC1Cn2c(nc([N+](=O)[O-])c2-c2ccc(Cl)cc2)O1` (centres undefined) the pIC50 [1] was less than 5.00, the pIC50 [3] was less than 5.00 and the CC50 at 24 h [5] was greater than 250 µM.

Work on `C[C@@H]1[C@H](O)[C@@H](C)/C=C/C=C/C=C/C=C/C=C/C=C/C=C/[C@H](O[C@@H]2O[C@H](C)[C@@H](O)[C@H](N)[C@@H]2O)C[C@@H]2O[C@](O)(C[C@@H](O)C[C@@H](O)[C@H](O)CC[C@@H](O)C[C@@H](O)CC(=O)O[C@H]1C)C[C@H](O)[C@H]2C(=O)O` [AMPHOTERICIN B] yielded a pIC50 [1] of 6.74.

With `Cc1ccc(-c2c([N+](=O)[O-])nc3n2CC(C)O3)s1` (centres undefined) the pIC50 [1] was less than 5.00, the pIC50 [3] was less than 5.00 and the CC50 at 24 h [5] was greater than 125 µM.

`CC1Cn2c(nc([N+](=O)[O-])c2C#Cc2ccccc2)O1` (centres undefined) showed a pIC50 [1] of 5.68, a selectivity ratio [2] of 1.7 and a pIC50 [3] of 5.84. It also gave a selectivity ratio [4] of 2.4 and a CC50 at 24 h [5] of 3.54 µM.

For `Cc1ccc(-c2c([N+](=O)[O-])nc3n2CC(C)O3)cc1` (centres undefined), the pIC50 [1] was less than 5.00, the pIC50 [3] was less than 5.00 and the CC50 at 24 h [5] was greater than 250 µM.
